According to ChEMBL document CHEMBL1148959, “Annoglabayin, a novel dimeric kaurane diterpenoid, and apoptosis in Hep G2 cells of annomontacin from the fruits of Annona glabra” (2004):

Experiments:
Type in all cases: functional
HepG2 [1] = assay: Cell cycle arrest in human HepG2 cells assessed as accumulation at G2M phase at 50 uM after 24 hrs using propidium iodide staining by FACS
Summary of the method: (§1)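 Hep G2 cells seeded at 5 × 10^5 per 60 mm dish 48 h ahead in DMEM with 10% FCS and antibiotics. Exposed 24 h; compound from DMSO stock diluted in medium. Adherent and floating cells pooled, fixed in PBS-MeOH (1:2) at 4 °C ≥18 h, then stained 30 min at room temperature in the dark with 50 µg/mL PI plus 50 µg/mL RNaseA. Flow cytometry at 488 nm excitation, emission >580 nm, doublets gated out; subG1 taken as the subdiploid fraction.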

HepG2 [2] = assay: Cell cycle arrest in human HepG2 cells assessed as accumulation at S phase at 50 uM after 24 hrs using propidium iodide staining by FACS; summary of the method: as §1
HepG2 [3] = assay: Cell cycle arrest in human HepG2 cells assessed as accumulation at G1 phase at 100 uM after 24 hrs using propidium iodide staining by FACS; summary of the method: as §1
HepG2 [4] = assay: Cell cycle arrest in human HepG2 cells assessed as accumulation at subG1 phase at 25 uM after 24 hrs using propidium iodide staining by FACS; summary of the method: as §1
HepG2 [5] = assay: Induction of early apoptosis in human HepG2 cells assessed as number of cells with decreased mitochondrial transmembrane potential at 100 uM after 3 hrs using rhodamine 123 staining by FACS
Summary of the method: (§2)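 Hep G2 cells seeded 5 × 105 per 60 mm dish 48 h ahead in DMEM with 10% FCS, penicillin, streptomycin and amphotericin B. Compound diluted into medium from a 200 mM DMSO stock and applied for 3, 6, 9 or 24 h; untreated cells as control. Medium then replaced with 5 µM rhodamine 123 for 30 min in the dark. Cells trypsinized and mean rhodamine 123 fluorescence read by flow cytometry. Run at least three times, with a representative experiment shown.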

HepG2 [6] = assay: Cell cycle arrest in human HepG2 cells assessed as accumulation at subG1 phase at 50 uM after 24 hrs using propidium iodide staining by FACS; summary of the method: as §1
HepG2 [7] = assay: Induction of apoptosis in human HepG2 cells assessed as cellular membrane damage at 100 uM after 24 hrs using propidium iodide staining by FACS
Summary of the method: (§3)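 Treated or untreated for 3, 6, 9 or 24 h at 100 µM, Hep G2 cells were trypsinized and stained 10 min with 5 µg/mL PI. Argon laser excitation at 488 nm, emission >580 nm, ≥10 000 cells counted. Cells were classed as intact or membrane-damaged after gating out debris. At least three runs; a representative run is shown.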

HepG2 [8] = assay: Cell cycle arrest in human HepG2 cells assessed as accumulation at S phase at 75 uM after 24 hrs using propidium iodide staining by FACS; summary of the method: as §1
HepG2 [9] = assay: Cell cycle arrest in human HepG2 cells assessed as accumulation at G2M phase at 75 uM after 24 hrs using propidium iodide staining by FACS; summary of the method: as §1
HepG2 [10] = assay: Cell cycle arrest in human HepG2 cells assessed as accumulation at G1 phase at 25 uM after 24 hrs using propidium iodide staining by FACS; summary of the method: as §1
HepG2 [11] = assay: Cell cycle arrest in human HepG2 cells assessed as accumulation at G2M phase at 100 uM after 24 hrs using propidium iodide staining by FACS; summary of the method: as §1
HepG2 [12] = assay: Induction of early apoptosis in human HepG2 cells assessed as number of cells with decreased mitochondrial transmembrane potential at 100 uM after 9 hrs using rhodamine 123 staining by FACS; summary of the method: as §2
HepG2 [13] = assay: Cell cycle arrest in human HepG2 cells assessed as accumulation at G1 phase at 75 uM after 24 hrs using propidium iodide staining by FACS; summary of the method: as §1
HepG2 [14] = assay: Effect on morphology in human HepG2 cells assessed as low cellular shape change at 100 uM after 9 hrs by FACS
Summary of the method: (§4)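 Hep G2 cells in DMEM/10% FCS were treated with or without 100 µM for 3, 6, 9 or 24 h, then trypsinized. Forward scatter (size) and side scatter (granularity) were read by flow cytometry. Normal versus low shape change was expressed as a percentage after gating out cellular debris. At least three runs; a representative run is shown.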

HepG2 [15] = assay: Effect on morphology in human HepG2 cells assessed as low cellular shape change at 100 uM after 6 hrs by FACS; summary of the method: as §4
HepG2 [16] = assay: Cell cycle arrest in human HepG2 cells assessed as accumulation at S phase at 100 uM after 24 hrs using propidium iodide staining by FACS; summary of the method: as §1
HepG2 [17] = assay: Cell cycle arrest in human HepG2 cells assessed as accumulation at S phase at 25 uM after 24 hrs using propidium iodide staining by FACS; summary of the method: as §1
HepG2 [18] = assay: Cell cycle arrest in human HepG2 cells assessed as accumulation at G1 phase at 50 uM after 24 hrs using propidium iodide staining by FACS; summary of the method: as §1
HepG2 [19] = assay: Induction of apoptosis in human HepG2 cells assessed as cellular membrane damage at 100 uM after 6 hrs using propidium iodide staining by FACS; summary of the method: as §3
HepG2 [20] = assay: Effect on morphology in human HepG2 cells assessed as low cellular shape change at 100 uM after 3 hrs by FACS; summary of the method: as §4
HepG2 [21] = assay: Induction of apoptosis in human HepG2 cells assessed as cellular membrane damage at 100 uM after 9 hrs using propidium iodide staining by FACS; summary of the method: as §3
HepG2 [22] = assay: Induction of early apoptosis in human HepG2 cells assessed as number of cells with decreased mitochondrial transmembrane potential at 100 uM after 6 hrs using rhodamine 123 staining by FACS; summary of the method: as §2
HepG2 [23] = assay: Effect on morphology in human HepG2 cells assessed as low cellular shape change at 100 uM after 24 hrs by FACS; summary of the method: as §4
HepG2 [24] = assay: Cell cycle arrest in human HepG2 cells assessed as accumulation at G2M phase at 25 uM after 24 hrs using propidium iodide staining by FACS; summary of the method: as §1
HepG2 [25] = assay: Induction of early apoptosis in human HepG2 cells assessed as number of cells with decreased mitochondrial transmembrane potential at 100 uM after 24 hrs using rhodamine 123 staining by FACS; summary of the method: as §2
HepG2 [26] = assay: Cell cycle arrest in human HepG2 cells assessed as accumulation at subG1 phase at 100 uM after 24 hrs using propidium iodide staining by FACS; summary of the method: as §1
HepG2 [27] = assay: Cell cycle arrest in human HepG2 cells assessed as accumulation at subG1 phase at 75 uM after 24 hrs using propidium iodide staining by FACS; summary of the method: as §1
HepG2 [28] = assay: Induction of apoptosis in human HepG2 cells assessed as cellular membrane damage at 100 uM after 3 hrs using propidium iodide staining by FACS; summary of the method: as §3

CCCCCCCCCCCC[C@H](O)[C@@H]1CC[C@@H]([C@@H](O)CCCCCCC(O)CCCCC[C@@H](O)CC2=C[C@H](C)OC2=O)O1 (stereo partly drawn) [ANNOMONTACIN]
Activity (HepG2 [1]): 8.3%
Activity (HepG2 [2]): 37.1%
Activity (HepG2 [3]): 56.7%
Activity (HepG2 [4]): 4.4%
Flu intensity (HepG2 [5]): 367
Activity (HepG2 [6]): 12.2%
Activity (HepG2 [7]): 69.5%
Activity (HepG2 [8]): 35.9%
Activity (HepG2 [9]): 9.8%
Activity (HepG2 [10]): 50.2%
Activity (HepG2 [11]): 10.4%
Flu intensity (HepG2 [12]): 213
Activity (HepG2 [13]): 54.3%
Activity (HepG2 [14]): 75.4%
Activity (HepG2 [15]): 50.5%
Activity (HepG2 [16]): 32.9%
Activity (HepG2 [17]): 39.1%
Activity (HepG2 [18]): 54.6%
Activity (HepG2 [19]): 6.9%
Activity (HepG2 [20]): 40.1%
Activity (HepG2 [21]): 32.4%
Flu intensity (HepG2 [22]): 241
Activity (HepG2 [23]): 80.1%
Activity (HepG2 [24]): 10.8%
Flu intensity (HepG2 [25]): 75
Activity (HepG2 [26]): 58.3%
Activity (HepG2 [27]): 50.7%
Activity (HepG2 [28]): 7.1%
